Measurements: ChEMBL document CHEMBL1121710, “alpha-Ethynyl and alpha-vinyl analogues of ornithine as enzyme-activated inhibitors of mammalian ornithine decarboxylase” (J Med Chem, 1981)

Legend:
[1] = biological target: T1, Ornithine decarboxylase (Rattus norvegicus) (UniProt P09057); test: The compound was tested for the inhibitory activity against L-orinithine carboxylase in ventral prostate of the rat at dose 25 mg/kg, ip); assay type: functional, organism-based; design: dose 25 mg/kg; scale not given: the % may be the effect or the level left; settings: Prostate gland
T1 sequence (whole entry): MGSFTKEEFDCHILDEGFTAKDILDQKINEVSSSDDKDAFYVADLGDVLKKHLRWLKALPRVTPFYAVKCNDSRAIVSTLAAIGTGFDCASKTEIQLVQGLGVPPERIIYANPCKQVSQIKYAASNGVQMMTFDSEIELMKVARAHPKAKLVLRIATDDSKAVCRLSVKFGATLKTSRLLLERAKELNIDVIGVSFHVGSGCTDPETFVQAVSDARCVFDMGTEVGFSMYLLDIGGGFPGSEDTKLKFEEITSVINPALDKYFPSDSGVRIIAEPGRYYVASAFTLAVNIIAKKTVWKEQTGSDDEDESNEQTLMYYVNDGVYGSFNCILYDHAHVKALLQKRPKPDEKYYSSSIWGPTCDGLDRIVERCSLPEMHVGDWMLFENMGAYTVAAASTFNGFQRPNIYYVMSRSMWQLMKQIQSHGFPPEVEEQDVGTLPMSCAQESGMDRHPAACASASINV
Summary of the method: (§1)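 Male Sprague–Dawley rats (200–220 g), fed ad libitum, 12 h light/dark. Single ip dose in 0.9% saline; saline-injected controls. Killed by decapitation 5 h later at a fixed time of day. Ventral prostate, testis and thymus homogenized; ODC activity measured as CO2 release and expressed as % of control. Mean ± SEM of five animals; Student's t test.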

[2] = biological target: T1, Ornithine decarboxylase (Rattus norvegicus); test: Effect on the time of half-inactivation of ornithine decarboxylase in the presence of 10 uM concentration + 1 mM D-2-methylornithine; assay type: functional
Summary of the method: (§2)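 Rat liver ODC from thioacetamide-treated rats (150 mg/kg, 18 h before sacrifice), purified about tenfold by acid treatment at pH 4.6. Enzyme preincubated at 37 °C in 30 mM sodium phosphate pH 7.1 with 5 mM dithiothreitol, 0.1 mM pyridoxal phosphate, inhibitor and 1 mM effector where listed. Half-inactivation time derived from pseudo-first-order loss.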

[3] = biological target: T1, Ornithine decarboxylase (Rattus norvegicus); test: The compound was tested for the inhibitory activity against L-orinithine carboxylase in ventral prostate of the rat dose 200 mg/kg, ip); assay type: functional, organism-based; design: dose 200 mg/kg; scale not given: the % may be the effect or the level left; settings: Prostate gland; at 200 mg/kg; summary of the method: as §1
[4] = biological target: T1, Ornithine decarboxylase (Rattus norvegicus); test: The compound was tested for the inhibitory activity against L-orinithine carboxylase inventral prostate of the rat at dose 100 mg/kg, ip); assay type: functional, organism-based; design: dose 100 mg/kg; scale not given: the % may be the effect or the level left; settings: Prostate gland; summary of the method: as §1
[5] = biological target: T1, Ornithine decarboxylase (Rattus norvegicus); test: The compound was tested for the inhibitory activity against L-orinithine carboxylase in rat thymus. dose 200 mg/kg, ip); assay type: functional, organism-based; design: dose 200 mg/kg; scale not given: the % may be the effect or the level left; settings: at 200 mg/kg; summary of the method: as §1
[6] = biological target: T1, Ornithine decarboxylase (Rattus norvegicus); test: The compound was tested for the inhibitory activity against L-orinithine carboxylase in rat testis. dose 200 mg/kg, ip); assay type: functional, organism-based; design: dose 200 mg/kg; scale not given: the % may be the effect or the level left; settings: at 200 mg/kg; summary of the method: as §1
[7] = biological target: T1, Ornithine decarboxylase (Rattus norvegicus); test: Effect on the time of half-inactivation of ornithine decarboxylase in the presence of 10 uM concentration + 1 mM L-2-methylornithine; assay type: functional; summary of the method: as §2
[8] = biological target: T1, Ornithine decarboxylase (Rattus norvegicus); test: Effect on the time of half-inactivation of ornithine decarboxylase at 10 uM concentration; assay type: functional; summary of the method: as §2
[9] = biological target: T1, Ornithine decarboxylase (Rattus norvegicus); test: Effect on the time of half-inactivation of ornithine decarboxylase in the presence of 10 uM concentration + 1 mM L-ornithine; assay type: functional; summary of the method: as §2
[10] = biological target: T1, Ornithine decarboxylase (Rattus norvegicus); test: The compound was tested for the inhibitory activity against L-orinithine carboxylase in ventral prostate of the rat at dose 12.5 mg/kg, ip); assay type: functional, organism-based; design: dose 12.5 mg/kg; scale not given: the % may be the effect or the level left; settings: Prostate gland; summary of the method: as §1
[11] = biological target: T1, Ornithine decarboxylase (Rattus norvegicus); test: The compound was tested for the inhibitory activity against L-orinithine carboxylase in ventral prostate of the rat at dose 50 mg/kg, ip); assay type: functional, organism-based; design: dose 50 mg/kg; scale not given: the % may be the effect or the level left; settings: Prostate gland; summary of the method: as §1

How did the Control [1] turn out when `C#CC(N)(CCCN)C(=O)O` (stereo unspecified) was run?
The Control was 56%.

What about the Time of half inactivation [2] of the same molecule?
Its Time of half inactivation is 26 min.

And the Control [3]?
Its Control is 18%.

And the Control [4]?
Its Control is 19%.

And the Control [5]?
The Control was 54%.

And the Control [6]?
Its Control is 80%.

And the Time of half inactivation [7]?
Its Time of half inactivation is 270 min.

What about the Time of half inactivation [8] of the same molecule?
Its Time of half inactivation is 18 min.

And the Time of half inactivation [9]?
The Time of half inactivation was 81 min.

And the Control [10]?
Its Control is 59%.

And the Control [11]?
The Control was 40%.
